Data set [1] has as its system Calf thymus DNA. Kind of data set: DNA binding affinity at low ionic strength as change in midpoint. The class given is nucleic-acid assay. The conditions noted are these: Bos taurus.
Data set [2] has as its target Serine protease 1 (Homo sapiens, UniProt P07477). Kind of data set: Inhibition of trypsin by amidase assay.
Data set [3] has as its system Pneumocystis carinii. Kind of data set: (§1) Ability to reduce the severity of PCP in immunosuppressed rats after (iv) administration of 10 mg/kg/day. It is filed as functional. In a few lines:
(§2)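 Male Sprague-Dawley rats (150–200 g, barrier raised) were given corticosteroids to induce PCP. From week 6, groups of eight or more received the compound by single daily iv injection in 0.4 mL saline for 14 days, generally at 10 mg/kg. Rats were killed at the end of week 8. GMS-stained lung sections were scored from 0.5 to 4 (4 = >50% involvement), with saline and pentamidine control groups.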

Data set [4] can be described thus: Cytotoxicity in […], spleen and kidneys for pathologic changes by light microscopy.+ = animals survived without observable distress. It is filed as tissue-based. The conditions noted are these: rat. In a few lines:
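In corticosteroid-immunosuppressed rats given 14 daily iv doses for PCP, liver, spleen and kidneys were examined for pathology by light microscopy, and health was recorded daily. Toxicity was graded at 10 mg/kg or the highest dose tested on a scale from 0 (no local, clinical or histologic toxicity) to 4+ (≥50% of animals died).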

In data set [5] the test system is Pneumocystis carinii. The description is as §1. The class given is functional. In a few lines:
as §2
The source holds these as a separate data set.

This note sets out measurements from ChEMBL document CHEMBL1124749, “Analogues of 1,5-bis(4-amidinophenoxy)pentane (pentamidine) in the treatment of experimental Pneumocystis carinii pneumonia” (J Med Chem, 1990).

Serine protease 1, sequence (P07477 whole entry): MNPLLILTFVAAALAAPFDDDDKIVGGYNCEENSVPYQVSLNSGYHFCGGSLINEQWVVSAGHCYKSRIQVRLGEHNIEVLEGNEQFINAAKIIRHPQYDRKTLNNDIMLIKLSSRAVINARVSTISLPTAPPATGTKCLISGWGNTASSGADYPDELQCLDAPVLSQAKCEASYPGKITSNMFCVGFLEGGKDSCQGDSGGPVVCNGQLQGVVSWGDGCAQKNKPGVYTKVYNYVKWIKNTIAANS

Regarding `Cl.N=C(N)c1ccc(NCCCCNc2ccc(C(=N)N)cc2)cc1`, the ΔTm in data set [1] came to 10.3 °C. The same molecule showed a Ki in data set [2] of 1600 nM. The same molecule came in with a No. of animals in data set [3] of 1.

In the case of `Cl.N=C(N)c1ccc(NCCCCCCNc2ccc(C(=N)N)cc2N)c(N)c1`, the ΔTm in data set [1] came to 8.3 °C. In data set [2], this molecule had a Ki of 5300 nM. Also, the Toxicity entry in data set [4] is “animals survived without observable distress”. In addition, the No. of animals in data set [5] is listed as 3; in data set [3], 1.

With `Cl.Cl.N=C(N)c1ccc(OCCCOc2ccc(C(=N)N)cc2)cc1`, the ΔTm in data set [1] is 14.7 °C. Moreover, the Ki in data set [2] is 3300 nM. The Toxicity result in data set [4] was “animals survived without observable distress”. For the same molecule, the No. of animals in data set [5] was 3; in data set [3] it was 4.

Take `Cl.Cl.N=C(N)c1ccc(OCCCCOc2ccc(C(=N)N)cc2[N+](=O)[O-])c([N+](=O)[O-])c1`: the ΔTm in data set [1] was 8.5 °C. In data set [2], this molecule had a Ki of 5400 nM. In addition, the No. of animals in data set [5] and in data set [3] was 0 throughout.

For the molecule `COc1cc(C(=N)N)ccc1OCCCCCOc1ccc(C(=N)N)cc1OC.Cl.Cl`, in data set [1], the ΔTm was determined as 12 °C. The molecule further registered a Ki in data set [2] of 1300 nM. Further, the No. of animals in data set [5] was found to be 2; in data set [3], 4.

With `COc1cc(C(=N)N)ccc1OCCCCOc1ccc(C(=N)N)cc1OC.Cl.Cl`, the shift in melting temperature (ΔTm) in data set [1] worked out at 10.2 °C. Also, the values for the No. of animals in data set [5] and in data set [3] were 3 and 4, respectively.

Consider `Cl.N=C(N)c1ccc(NCCCCCNc2ccc(C(=N)N)cc2)cc1`, for which the ΔTm in data set [1] was 11.3 °C. In addition, the Ki in data set [2] was determined as 1400 nM. The molecule also displayed a No. of animals in data set [3] of 2.

Consider `Cl.Cl.N=C(N)c1ccc(OCCCCCOc2ccc(C(=N)N)cc2Cl)c(Cl)c1`, for which the ΔTm in data set [1] amounted to 10.5 °C. Besides, the No. of animals in data set [5] and in data set [3] was 0 throughout.

`Cl.N=C(N)c1ccc(NCCNc2ccc(C(=N)N)cc2N)c(N)c1`: in data set [1], the ΔTm worked out at 9.1 °C. Also, in data set [2], the Ki stood at 12700 nM. For the same molecule, the Toxicity result in data set [4] is listed as “animals survived without observable distress”. Also, the No. of animals in data set [5] and in data set [3] was 0 each time.

Regarding `Cl.N=C(N)c1ccc(NCCCNc2ccc(C(=N)N)cc2N)c(N)c1`, in data set [1], the ΔTm was found to be 11 °C. This molecule also returned a Ki in data set [2] of 10300 nM. The Toxicity entry in data set [4] is recorded as “animals survived without observable distress”. For the same molecule, the No. of animals in data set [5] was found to be 1; in data set [3], 4.

As for `Cl.N=C(N)c1ccc(OCCCCCOc2ccc(C(=N)N)cc2)cc1` [PENTAMIDINE HYDROCHLORIDE], in data set [1], the ΔTm came to 10.7 °C. Moreover, the affinity in data set [2], expressed as Ki, was 2300 nM. The values for the No. of animals in data set [5] and in data set [3] were 21 and 28, respectively.

`N=C(N)c1ccc(OCCOc2ccc(C(=N)N)cc2)cc1`: the ΔTm in data set [1] amounted to 5.4 °C. Moreover, the Ki in data set [2] turned out to be 7300 nM.

Take `Cl.N=C(N)c1ccc(NCCCCCNc2ccc(C(=N)N)cc2N)c(N)c1`: the ΔTm in data set [1] was determined as 11 °C. Moreover, affinity in data set [2] was put at a Ki of 4800 nM. Also, the Toxicity result in data set [4] was “animals survived without observable distress”. Moreover, the No. of animals stood at 3 in data set [5] and 2 in data set [3].

Regarding `Cl.Cl.N=C(N)c1cccc(OCCCCOc2cccc(C(=N)N)c2)c1`, in data set [1], the ΔTm stood at 8.1 °C. In data set [2], this molecule had a Ki of 1800 nM. Besides, the figures for the No. of animals in data set [5] and in data set [3] were 2 and 1, respectively.

Consider `Cl.Cl.N=C(N)c1ccc(OCCCCCCOc2ccc(C(=N)N)cc2)cc1`, for which the ΔTm in data set [1] amounted to 9.1 °C. In addition, the Ki in data set [2] was found to be 2700 nM. Also, the No. of animals in data set [5] and in data set [3] was 3 in each case.

With `Cl.Cl.N=C(N)c1cccc(OCCCOc2cccc(C(=N)N)c2)c1`, the ΔTm in data set [1] was found to be 7.6 °C. The molecule further returned a Ki in data set [2] of 1100 nM. In addition, the figures for the No. of animals in data set [5] and in data set [3] were 2 and 1, respectively.

On to `Cl.Cl.N=C(N)c1ccc(OCCCCCOc2ccc(C(=N)N)cc2[N+](=O)[O-])c([N+](=O)[O-])c1`, for which the ΔTm in data set [1] was 9.7 °C. This molecule gave a Ki in data set [2] of 1000 nM. Also, the results for the No. of animals in data set [5] and in data set [3] were 0 and 2, respectively.
